According to ChEMBL document CHEMBL1157144, “Novel 16-membered macrolides modified at C-12 and C-13 positions of midecamycin A1 and miokamycin. Part 1: Synthesis and evaluation of 12,13-carbamate and 12-arylalkylamino-13-hydroxy analogues” (2008):
≈ marks a conversion by molar mass, not a printed value.

Legend:
Type in all cases: functional
[1] = tested on: Staphylococcus aureus; experiment: Antibacterial activity against standard Staphylococcus aureus after 20 hrs by agar dilution method
Procedure, shortened: (§1)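 Agar dilution MIC. The inoculum came from a seed culture in Sensitivity test broth. A 5 µl portion of a cell suspension of about 10^6 CFU/ml was inoculated onto Sensitivity disk agar supplemented with 5% horse blood. Plates were incubated at 37 °C for 20 h, then MIC was read.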

[2] = tested on: Haemophilus influenzae; experiment: Antibacterial activity against standard Haemophilus influenzae after 20 hrs by agar dilution method
Procedure, shortened: (§2)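 MIC by agar dilution. Strains grown on blood agar plates for seed culture. About 5 µl of a suspension of roughly 10^6 CFU/ml spotted onto Sensitivity disk agar with 5% horse blood. Plates incubated at 37 °C for 20 h, then MIC read.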

[3] = tested on: Staphylococcus aureus; experiment: Antibacterial activity against ermC-inducible resistant Staphylococcus aureus after 20 hrs by agar dilution method; procedure, shortened: as §1
[4] = tested on: Moraxella catarrhalis; experiment: Antibacterial activity against standard Moraxella catarrhalis after 20 hrs by agar dilution method; procedure, shortened: as §2
[5] = tested on: Staphylococcus aureus; experiment: Antibacterial activity against ermB-inducible resistant Staphylococcus aureus after 20 hrs by agar dilution method; procedure, shortened: as §1
[6] = tested on: Streptococcus pneumoniae; experiment: Antibacterial activity against mefE efflux-resistant Streptococcus pneumoniae after 20 hrs by agar dilution method
Procedure, shortened: (§3)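 Agar dilution MIC. Streptococcal strains were pre-cultured on blood agar plates. A 5 µl portion of a cell suspension of about 10^6 CFU/ml was inoculated onto Sensitivity disk agar supplemented with 5% horse blood. Plates were incubated at 37 °C for 20 h, then MIC was read.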

[7] = tested on: Streptococcus pneumoniae; experiment: Antibacterial activity against ermB-inducible resistant Streptococcus pneumoniae after 20 hrs by agar dilution method; procedure, shortened: as §3
[8] = tested on: Staphylococcus aureus; experiment: Antibacterial activity against ermA-constitutive resistant Staphylococcus aureus after 20 hrs by agar dilution method; procedure, shortened: as §1
[9] = tested on: Streptococcus pyogenes; experiment: Antibacterial activity against mefE efflux-resistant Streptococcus pyogenes after 20 hrs by agar dilution method; procedure, shortened: as §3
[10] = tested on: Haemophilus influenzae; experiment: Antibacterial activity against susceptible Haemophilus influenzae after 20 hrs by agar dilution method; procedure, shortened: as §2
[11] = tested on: Staphylococcus aureus; experiment: Antibacterial activity against susceptible Staphylococcus aureus after 20 hrs by agar dilution method; procedure, shortened: as §1
[12] = tested on: Streptococcus pyogenes; experiment: Antibacterial activity against ermB-constitutive resistant Streptococcus pyogenes after 20 hrs by agar dilution method; procedure, shortened: as §3
[13] = tested on: Streptococcus pneumoniae; experiment: Antibacterial activity against ermB-constitutive resistant Streptococcus pneumoniae after 20 hrs by agar dilution method; procedure, shortened: as §3
[14] = tested on: Streptococcus pneumoniae; experiment: Antibacterial activity against susceptible Streptococcus pneumoniae after 20 hrs by agar dilution method; procedure, shortened: as §2

Compound: CCC(=O)O[C@@H]1CC(=O)O[C@H](C)C[C@@H]2OC(=O)N(Cc3ccccc3)[C@@H]2/C=C/[C@H](OC(C)=O)[C@H](C)C[C@H](CC=O)[C@H](O[C@@H]2O[C@H](C)[C@@H](O[C@H]3C[C@@](C)(O)[C@@H](OC(=O)CC)[C@H](C)O3)[C@H](N(C)C)[C@H]2O)[C@H]1OC
- MIC [1]: 0.39 µg/mL (≈ 0.388 µM)
- MIC [2]: 3.13 µg/mL (≈ 3.11 µM)
- MIC [3]: 0.78 µg/mL (≈ 0.776 µM)
- MIC [4]: 1.56 µg/mL (≈ 1.55 µM)
- MIC [5]: 0.39 µg/mL (≈ 0.388 µM)
- MIC [6]: 0.2 µg/mL (≈ 0.199 µM)
- MIC [7]: 100 µg/mL (≈ 99.5 µM)
- MIC [8]: > 100 µg/mL
- MIC [9]: 0.2 µg/mL (≈ 0.199 µM)
- MIC [10]: 25 µg/mL (≈ 24.9 µM)
- MIC [11]: 0.39 µg/mL (≈ 0.388 µM)
- MIC [12]: > 100 µg/mL
- MIC [13]: > 100 µg/mL
- MIC [14]: 0.2 µg/mL (≈ 0.199 µM)

Compound: CCC(=O)O[C@@H]1CC(=O)O[C@H](C)C[C@H](O)[C@H](N(C)CCCCCc2ccccc2)/C=C/[C@H](OC(C)=O)[C@H](C)C[C@H](CC=O)[C@H](O[C@@H]2O[C@H](C)[C@@H](O[C@H]3C[C@@](C)(O)[C@@H](OC(=O)CC)[C@H](C)O3)[C@H](N(C)C)[C@H]2O)[C@H]1OC
- MIC [1]: 0.39 µg/mL (≈ 0.372 µM)
- MIC [2]: 3.13 µg/mL (≈ 2.98 µM)
- MIC [3]: 0.39 µg/mL (≈ 0.372 µM)
- MIC [4]: 0.39 µg/mL (≈ 0.372 µM)
- MIC [5]: 0.78 µg/mL (≈ 0.743 µM)
- MIC [6]: 0.2 µg/mL (≈ 0.191 µM)
- MIC [7]: 12.5 µg/mL (≈ 11.9 µM)
- MIC [8]: > 100 µg/mL
- MIC [9]: 0.2 µg/mL (≈ 0.191 µM)
- MIC [10]: 25 µg/mL (≈ 23.8 µM)
- MIC [11]: 0.39 µg/mL (≈ 0.372 µM)
- MIC [12]: 25 µg/mL (≈ 23.8 µM)
- MIC [13]: 100 µg/mL (≈ 95.3 µM)
- MIC [14]: 0.1 µg/mL (≈ 0.0953 µM)

Compound: CC[C@H]1OC(=O)[C@H](C)[C@@H](O[C@H]2C[C@@](C)(OC)[C@@H](O)[C@H](C)O2)[C@H](C)[C@@H](O[C@@H]2O[C@H](C)C[C@H](N(C)C)[C@H]2O)[C@](C)(OC)C[C@@H](C)C(=O)[C@H](C)[C@@H](O)[C@]1(C)O [CLARITHROMYCIN]
- MIC [1]: 0.1 µg/mL (≈ 0.134 µM)
- MIC [2]: 1.56 µg/mL (≈ 2.09 µM)
- MIC [3]: 1.56 µg/mL (≈ 2.09 µM)
- MIC [4]: 0.1 µg/mL (≈ 0.134 µM)
- MIC [5]: > 100 µg/mL
- MIC [6]: 0.78 µg/mL (≈ 1.04 µM)
- MIC [7]: > 100 µg/mL
- MIC [8]: > 100 µg/mL
- MIC [9]: 3.13 µg/mL (≈ 4.18 µM)
- MIC [10]: 6.25 µg/mL (≈ 8.36 µM)
- MIC [11]: 0.1 µg/mL (≈ 0.134 µM)
- MIC [12]: > 100 µg/mL
- MIC [13]: > 100 µg/mL
- MIC [14]: 0.025 µg/mL (≈ 0.0334 µM)

Compound: CCC(=O)O[C@@H]1CC(=O)O[C@H](C)C[C@H](O)[C@H](N(C)CCc2ccccc2)/C=C/[C@H](OC(C)=O)[C@H](C)C[C@H](CC=O)[C@H](O[C@@H]2O[C@H](C)[C@@H](O[C@H]3C[C@@](C)(O)[C@@H](OC(=O)CC)[C@H](C)O3)[C@H](N(C)C)[C@H]2O)[C@H]1OC
- MIC [1]: 0.39 µg/mL (≈ 0.387 µM)
- MIC [2]: 1.56 µg/mL (≈ 1.55 µM)
- MIC [3]: 0.39 µg/mL (≈ 0.387 µM)
- MIC [4]: 0.39 µg/mL (≈ 0.387 µM)
- MIC [5]: 0.78 µg/mL (≈ 0.774 µM)
- MIC [6]: 0.1 µg/mL (≈ 0.0993 µM)
- MIC [7]: 25 µg/mL (≈ 24.8 µM)
- MIC [8]: > 100 µg/mL
- MIC [9]: 0.2 µg/mL (≈ 0.199 µM)
- MIC [10]: 25 µg/mL (≈ 24.8 µM)
- MIC [11]: 0.39 µg/mL (≈ 0.387 µM)
- MIC [12]: > 100 µg/mL
- MIC [13]: > 100 µg/mL
- MIC [14]: 0.1 µg/mL (≈ 0.0993 µM)

Compound: CCC(=O)O[C@@H]1CC(=O)O[C@H](C)C[C@@H]2OC(=O)N(CCc3ccccc3)[C@@H]2/C=C/[C@H](OC(C)=O)[C@H](C)C[C@H](CC=O)[C@H](O[C@@H]2O[C@H](C)[C@@H](O[C@H]3C[C@@](C)(O)[C@@H](OC(=O)CC)[C@H](C)O3)[C@H](N(C)C)[C@H]2O)[C@H]1OC
- MIC [1]: 0.78 µg/mL (≈ 0.765 µM)
- MIC [2]: 3.13 µg/mL (≈ 3.07 µM)
- MIC [3]: 1.56 µg/mL (≈ 1.53 µM)
- MIC [4]: 0.78 µg/mL (≈ 0.765 µM)
- MIC [5]: 6.25 µg/mL (≈ 6.13 µM)
- MIC [6]: 0.2 µg/mL (≈ 0.196 µM)
- MIC [7]: 50 µg/mL (≈ 49.1 µM)
- MIC [8]: > 100 µg/mL
- MIC [9]: 0.1 µg/mL (≈ 0.0981 µM)
- MIC [10]: 25 µg/mL (≈ 24.5 µM)
- MIC [11]: 0.39 µg/mL (≈ 0.383 µM)
- MIC [12]: > 100 µg/mL
- MIC [13]: > 100 µg/mL
- MIC [14]: 0.2 µg/mL (≈ 0.196 µM)

Compound: CCC(=O)O[C@@H]1CC(=O)O[C@H](C)C[C@H](O)[C@H](N(C)CCCc2ccncc2)/C=C/[C@H](OC(C)=O)[C@H](C)C[C@H](CC=O)[C@H](O[C@@H]2O[C@H](C)[C@@H](O[C@H]3C[C@@](C)(O)[C@@H](OC(=O)CC)[C@H](C)O3)[C@H](N(C)C)[C@H]2O)[C@H]1OC
- MIC [1]: 0.2 µg/mL (≈ 0.196 µM)
- MIC [2]: 1.56 µg/mL (≈ 1.53 µM)
- MIC [3]: 0.39 µg/mL (≈ 0.382 µM)
- MIC [4]: 0.78 µg/mL (≈ 0.763 µM)
- MIC [5]: 0.2 µg/mL (≈ 0.196 µM)
- MIC [6]: 0.1 µg/mL (≈ 0.0978 µM)
- MIC [7]: > 100 µg/mL
- MIC [8]: > 100 µg/mL
- MIC [9]: 0.1 µg/mL (≈ 0.0978 µM)
- MIC [10]: 12.5 µg/mL (≈ 12.2 µM)
- MIC [11]: 0.2 µg/mL (≈ 0.196 µM)
- MIC [12]: > 100 µg/mL
- MIC [13]: > 100 µg/mL
- MIC [14]: 0.05 µg/mL (≈ 0.0489 µM)

Compound: CCC(=O)O[C@@H]1CC(=O)O[C@H](C)C[C@@H]2OC(=O)N(CCCc3ccccc3)[C@@H]2/C=C/[C@H](OC(C)=O)[C@H](C)C[C@H](CC=O)[C@H](O[C@@H]2O[C@H](C)[C@@H](O[C@H]3C[C@@](C)(O)[C@@H](OC(=O)CC)[C@H](C)O3)[C@H](N(C)C)[C@H]2O)[C@H]1OC
- MIC [1]: 0.78 µg/mL (≈ 0.755 µM)
- MIC [2]: 6.25 µg/mL (≈ 6.05 µM)
- MIC [3]: 0.78 µg/mL (≈ 0.755 µM)
- MIC [4]: 1.56 µg/mL (≈ 1.51 µM)
- MIC [5]: 1.56 µg/mL (≈ 1.51 µM)
- MIC [6]: 0.2 µg/mL (≈ 0.194 µM)
- MIC [7]: > 100 µg/mL
- MIC [8]: > 100 µg/mL
- MIC [9]: 0.2 µg/mL (≈ 0.194 µM)
- MIC [10]: 100 µg/mL (≈ 96.8 µM)
- MIC [11]: 0.78 µg/mL (≈ 0.755 µM)
- MIC [12]: > 100 µg/mL
- MIC [13]: > 100 µg/mL
- MIC [14]: 0.2 µg/mL (≈ 0.194 µM)
